# Publication PMC8985159 (RSC Chemical Biology, 2022)
# Columns and labels:
# Sirt1_134-747 = target: T1, Sirt1_134-747 (Homo sapiens, UniProt Q96EB6); assay: Sirtuin deacetylation activity assay; type: biochemical
# T1 sequence (Q96EB6 134-747): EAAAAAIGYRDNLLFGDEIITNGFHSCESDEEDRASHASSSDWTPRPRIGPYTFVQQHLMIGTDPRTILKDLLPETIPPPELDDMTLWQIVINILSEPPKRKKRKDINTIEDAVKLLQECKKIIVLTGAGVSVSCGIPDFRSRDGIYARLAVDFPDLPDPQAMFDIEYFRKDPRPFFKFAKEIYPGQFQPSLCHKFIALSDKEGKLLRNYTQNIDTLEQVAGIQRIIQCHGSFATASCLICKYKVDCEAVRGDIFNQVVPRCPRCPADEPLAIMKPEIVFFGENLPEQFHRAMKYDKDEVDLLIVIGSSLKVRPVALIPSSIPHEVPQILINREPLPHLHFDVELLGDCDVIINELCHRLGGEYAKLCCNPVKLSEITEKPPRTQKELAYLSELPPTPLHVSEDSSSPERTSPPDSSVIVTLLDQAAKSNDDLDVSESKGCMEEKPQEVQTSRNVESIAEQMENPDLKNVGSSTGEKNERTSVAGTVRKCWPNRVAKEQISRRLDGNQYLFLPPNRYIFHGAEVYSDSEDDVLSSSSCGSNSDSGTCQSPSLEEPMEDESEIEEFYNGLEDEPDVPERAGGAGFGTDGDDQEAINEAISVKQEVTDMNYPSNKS
# human recombinant HDAC6 = target: T2, human recombinant HDAC6 (Homo sapiens, UniProt Q9UBN7); assay: HDAC6 activity assay; type: biochemical
# T2 sequence (Q9UBN7 1-1215): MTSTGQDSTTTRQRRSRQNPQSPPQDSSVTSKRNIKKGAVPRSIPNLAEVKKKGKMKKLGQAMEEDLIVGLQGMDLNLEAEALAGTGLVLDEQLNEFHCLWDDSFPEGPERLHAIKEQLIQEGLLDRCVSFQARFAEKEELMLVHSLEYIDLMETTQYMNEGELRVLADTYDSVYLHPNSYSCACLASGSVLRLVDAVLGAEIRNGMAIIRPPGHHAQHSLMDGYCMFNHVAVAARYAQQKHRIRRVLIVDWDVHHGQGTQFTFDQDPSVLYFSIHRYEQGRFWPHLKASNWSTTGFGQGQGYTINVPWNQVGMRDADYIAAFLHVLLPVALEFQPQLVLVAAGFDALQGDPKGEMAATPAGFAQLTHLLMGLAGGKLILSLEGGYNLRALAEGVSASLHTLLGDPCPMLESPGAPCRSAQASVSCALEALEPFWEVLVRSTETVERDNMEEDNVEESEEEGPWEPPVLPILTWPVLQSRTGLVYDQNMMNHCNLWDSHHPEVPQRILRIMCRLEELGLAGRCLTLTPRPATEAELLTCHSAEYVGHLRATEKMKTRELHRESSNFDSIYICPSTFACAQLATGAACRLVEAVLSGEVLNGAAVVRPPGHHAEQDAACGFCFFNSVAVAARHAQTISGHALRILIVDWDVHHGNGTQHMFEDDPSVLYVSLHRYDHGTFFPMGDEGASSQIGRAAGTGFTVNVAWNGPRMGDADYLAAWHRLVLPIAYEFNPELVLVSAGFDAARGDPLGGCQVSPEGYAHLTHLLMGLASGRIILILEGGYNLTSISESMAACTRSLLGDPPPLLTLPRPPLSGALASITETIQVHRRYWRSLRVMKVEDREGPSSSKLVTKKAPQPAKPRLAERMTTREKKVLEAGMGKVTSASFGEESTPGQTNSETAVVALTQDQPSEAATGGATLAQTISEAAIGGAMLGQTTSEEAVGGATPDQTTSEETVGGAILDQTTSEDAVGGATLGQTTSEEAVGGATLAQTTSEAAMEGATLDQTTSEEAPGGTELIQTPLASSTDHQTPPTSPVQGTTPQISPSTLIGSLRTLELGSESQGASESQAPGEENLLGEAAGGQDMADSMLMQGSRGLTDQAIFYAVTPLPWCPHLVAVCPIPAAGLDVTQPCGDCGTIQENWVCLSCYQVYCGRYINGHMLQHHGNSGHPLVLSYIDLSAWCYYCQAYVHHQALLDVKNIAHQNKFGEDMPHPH
# Method in brief: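 Enzyme was incubated with serially diluted test compound in DMSO and ZMAL (added from a 126 μM solution) for 90 min at 37 °C. Stop solution (33 μM trichostatin A, 6 mg/mL trypsin) was added, followed by 30 min at 37 °C. Fluorescence read at Ex 390 / Em 460 nm.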
# HGC-27 cells = assay: Cell viability assay; type: cell-based; details: Homo sapiens
# Method in brief: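 MTS/PMS (20:1) viability assay. Cells were seeded at 2000 per well with test compound or vehicle (0.5% DMSO final) and incubated 72 or 120 h at 37 °C, 5% CO2. Absorbance was read 2–4 h after reagent addition. Media: HEK293T in DMEM with 10% FBS, 2 mM glutamine and 1% pen-strep; HGC-27 in DMEM:Ham's 12 (1:1) with 5% FCS.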
# PC-3M-luc cells [1] = assay: Cell viability assay; type: cell-based, human; details: 3 days vs 5 days
# PC-3M-luc cells [2] = assay: Colony Forming Unit; type: cell-based, human
# Method in brief: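 PC-3M-luc cells were grown in RPMI 1640 with 10% FBS, 2 mM glutamine and 1% pen-strep, then seeded at 250 cells per well. After 2–3 h, test compound or vehicle was added (0.5% DMSO final) and plates were incubated 7 days at 37 °C, 5% CO2. Cells were PBS-washed, fixed in 4% PFA for 20 min at RT and stained with 0.01% crystal violet for 30 min. Colonies were then counted.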
# PC-3M-luc cells [3] = assay: Migration assay; type: cell-based, human
# [4] = system: c-Myc protein levels in PC-3M-luc cells; assay: Western blot of c-Myc protein levels; type: cell-based, human; details: 24 h
# [5] = system: KRas4a fatty acylation in HEK293T cells; assay: In cell inhibition of SIRT2 defatty-acylation of KRas-4a; type: cell-based, human; details: 25 μM
# [6] = target: T3, N-terminally labelled Nluc-Sirt2 fusion protein (Homo sapiens, UniProt Q8IXJ6); assay: NanoBRET assay, N-terminal Nluc-Sirt2 fusion in HEK293T cells
# T3 sequence (Q8IXJ6 50-356): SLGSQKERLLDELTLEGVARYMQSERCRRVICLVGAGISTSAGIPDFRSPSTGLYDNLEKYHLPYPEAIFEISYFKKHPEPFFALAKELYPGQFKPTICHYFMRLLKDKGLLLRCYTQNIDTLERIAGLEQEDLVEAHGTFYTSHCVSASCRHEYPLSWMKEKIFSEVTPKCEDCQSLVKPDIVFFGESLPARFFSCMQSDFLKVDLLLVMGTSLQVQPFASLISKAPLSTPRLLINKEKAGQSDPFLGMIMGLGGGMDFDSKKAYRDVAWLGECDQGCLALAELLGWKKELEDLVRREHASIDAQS
smiles,measurement,setting,value
Cc1cc(C)nc(SCC(=O)Nc2ncc(Cc3cccc(OCc4cn(Cc5ccc(OCCN6CCOCC6)cc5)nn4)c3)s2)n1 [Compound 12],IC50,Sirt1_134-747,> 100 µM
same,IC50,human recombinant HDAC6,> 100 µM
same,GI50,HGC-27 cells,8.21 ± 0.59 µM
same,dependence of the effect on cell viability on incubation time,PC-3M-luc cells [1],higher effects on the cell viability of PC-3M-luc cells could be observed after prolonged incubation time
same,effect on colony formation (in words),PC-3M-luc cells [2],Colony formation was almost completely prevented
same,concentration-dependent effect on cell migration,PC-3M-luc cells [3],concentration-dependent inhibition of migration
same,c-Myc protein levels (in words),[4]; 10 μM,completely absent
same,concentration dependence of c-Myc levels,[4],reduced in a concentration-dependent manner
same,KRas4a acylation levels (in words),[5],increased acylation levels of KRas4a compared to DMSO treated cells
same,IC50,[6],0.098 ± 0.004 µM
same,NanoBRET binding in digitonin permeabilized vs untreated cells,[6]; digitonin 50 μg mL−1,None of the tested compounds revealed significant differences in the NanoBRET signals between permeabilized (digitonin) and untreated cells
